Results: ChEMBL document CHEMBL2046346, “Discovery of phenylpropanoic acid derivatives containing polar functionalities as potent and orally bioavailable G protein-coupled receptor 40 agonists for the treatment of type 2 diabetes” (J Med Chem, 2012)
pEC50, pKi: −log10 of the molar value. The source made the active and inactive calls. No cut-off for these calls is given here.

Key:
Rattus norvegicus [1] = organism: Rattus norvegicus; experiment: Insulinotropic activity in rat INS1(833/15) cells assessed as increase in insulin secretion at 10 uM after 2 hrs by competitive enzyme immunoassay in the presence of 16 mM glucose; type: functional, cell-based
Procedure, shortened: (§1)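 INS-1 833/15 cells seeded on poly-L-lysine, cultured 2 days, preincubated in KRBH (0.2% FFA-free BSA) with 1 mM glucose, then 2 h in KRBH at 1–16 mM glucose with or without compound (DMSO vehicle). Secreted insulin by EIA; expressed as fold over 1 mM glucose alone, mean ± SD (n = 3–6).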

Rattus norvegicus [2] = organism: Rattus norvegicus; experiment: Insulinotropic activity in rat INS1(833/15) cells assessed as increase in insulin secretion at 10 uM after 2 hrs by competitive enzyme immunoassay in the presence of low concentration of glucose; type: functional, cell-based; procedure, shortened: as §1
Rattus norvegicus [3] = organism: Rattus norvegicus; experiment: Insulinotropic activity in rat INS1(833/15) cells assessed as increase in insulin secretion at 10 uM after 2 hrs by competitive enzyme immunoassay in the presence of 11 mM glucose; type: functional, cell-based; procedure, shortened: as §1
[4] = molecular target: T1, Free fatty acid receptor 1 (Homo sapiens, UniProt O14842); experiment: Agonist activity at human GPR40 receptor expressed in CHO cells assessed as increase in intracellular calcium level for 90 secs by FLIPR assay in the presence of 0.1% BSA; type: functional, cell-based
T1 sequence (O14842 whole entry): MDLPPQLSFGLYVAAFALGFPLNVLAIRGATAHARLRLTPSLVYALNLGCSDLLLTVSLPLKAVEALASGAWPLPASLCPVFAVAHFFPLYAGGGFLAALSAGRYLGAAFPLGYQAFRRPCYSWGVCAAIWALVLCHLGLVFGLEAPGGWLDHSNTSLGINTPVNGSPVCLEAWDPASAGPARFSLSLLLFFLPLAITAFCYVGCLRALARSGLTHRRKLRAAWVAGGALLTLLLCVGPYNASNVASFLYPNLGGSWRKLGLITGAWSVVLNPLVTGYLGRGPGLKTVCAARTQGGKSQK
Procedure, shortened: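 CHO dhfr cells stably expressing human GPR40 plated overnight, loaded 60 min at 37 °C with Fluo 4 AM (2.5 μg/mL), 2.5 mmol/L probenecid, 0.1% fatty acid-free BSA. Ca2+ rise after compound addition read 90 s; response scaled between vehicle (0%) and 10 μM γ-linolenic acid (100%).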

[5] = molecular target: Free fatty acid receptor 1 (Rattus norvegicus, UniProt Q8K3T4); experiment: Displacement of 3-[4-({2',6'-dimethyl-6-[(4-[3H])phenylmethoxy]biphenyl-3-yl}methoxy)phenyl] propanoic acid from rat GPR40 receptor expressed in CHO cell membrane after 90 mins by liquid scintillation counting in the presence of 0.2% BSA; type: cell membranes
Sequence of Free fatty acid receptor 1 (Rattus norvegicus, UniProt Q8K3T4) (Q8K3T4 whole entry): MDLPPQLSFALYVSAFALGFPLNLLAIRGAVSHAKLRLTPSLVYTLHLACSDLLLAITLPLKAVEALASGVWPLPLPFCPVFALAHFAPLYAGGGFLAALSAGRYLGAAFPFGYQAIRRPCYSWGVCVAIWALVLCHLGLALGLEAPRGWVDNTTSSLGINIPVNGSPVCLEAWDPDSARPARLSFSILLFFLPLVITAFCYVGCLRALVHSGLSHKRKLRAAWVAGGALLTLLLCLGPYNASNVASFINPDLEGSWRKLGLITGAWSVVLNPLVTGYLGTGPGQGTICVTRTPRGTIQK
Procedure, shortened: (§2)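 Membranes from CHO lines stably expressing human or rat GPR40, buffer 25 mmol/L Tris-HCl pH 7.5, 5 mmol/L EDTA, protease inhibitors, 0.05% CHAPS, 0.2% fatty-acid-free BSA. Tritiated ligand at 2 or 6 nmol/L with graded test compound, 90 min room temperature, GF/C filtration, scintillation counting. Nonspecific binding: 10 μmol/L unlabeled ligand. IC50 by nonlinear regression, Ki = IC50/(1+[L]/Kd).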

[6] = Metabolic stability in human hepatic microsomes; type: ADME; settings: liver microsomes, read-out: Stability
[7] = Cytotoxicity against human HepG2 cells assessed as intracellular ATP level at 30 uM after 24 hrs by ATPlite assay relative to control; type: cell-based; settings: read-out: Activity
Procedure, shortened: (§3)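 HepG2 cells seeded 2 × 10^4/well, treated 1 day in DMEM with 0.5% FBS, 2 mM L-glutamine, 1 mM pyruvate. ATP measured by ATPlite luminescence; % of 1% DMSO control (RLU ratio ×100), n = 3.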

[8] = molecular target: T1, Free fatty acid receptor 1; experiment: Displacement of 3-[4-({2',6'-dimethyl-6-[(4-[3H])phenylmethoxy]biphenyl-3-yl}methoxy)phenyl] propanoic acid from human GPR40 receptor expressed in CHO cell membrane after 90 mins by liquid scintillation counting in the presence of 0.2% BSA; type: cell membranes; procedure, shortened: as §2
[9] = Lipophilicity, log D of the compound by RP-HPLC analysis; type: physicochemical
Rattus norvegicus [10] = organism: Rattus norvegicus; experiment: Insulinotropic activity in rat INS1(833/15) cells assessed as increase in insulin secretion at 1 uM after 2 hrs by competitive enzyme immunoassay in the presence of 4 mM glucose; type: functional, cell-based; procedure, shortened: as §1
Rattus norvegicus [11] = organism: Rattus norvegicus; experiment: Insulinotropic activity in rat INS1(833/15) cells assessed as increase in insulin secretion at 1 uM after 2 hrs by competitive enzyme immunoassay in the presence of 16 mM glucose; type: functional, cell-based; procedure, shortened: as §1
[12] = Cytotoxicity against human HepG2 cells assessed as intracellular ATP level at 10 uM after 24 hrs by ATPlite assay relative to control; type: cell-based; settings: read-out: Activity; procedure, shortened: as §3
Rattus norvegicus [13] = organism: Rattus norvegicus; experiment: Insulinotropic activity in rat INS1(833/15) cells assessed as increase in insulin secretion after 2 hrs by competitive enzyme immunoassay in the presence of 11 mM glucose; type: functional, cell-based; procedure, shortened: as §1
HepG2 [14] = experiment: Induction of apoptosis in human HepG2 cells assessed as caspase 3/7 activity at 30 uM after 24 hrs by caspase Glo assay relative to staurosporine; type: cell-based; settings: hepg2, 24 h
Procedure, shortened: (§4)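 HepG2 cells seeded 2 × 10^4/well, treated 1 day in DMEM with 0.5% FBS, 2 mM L-glutamine, 1 mM pyruvate. Caspase-Glo 3/7 luminescence; activity = (compound − 1% DMSO)/(30 μM staurosporine − 1% DMSO) ×100, n = 3.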

HepG2 [15] = experiment: Induction of apoptosis in human HepG2 cells assessed as caspase 3/7 activity at 10 uM after 24 hrs by caspase Glo assay relative to staurosporine; type: cell-based; settings: hepg2, 24 h; procedure, shortened: as §4
Rattus norvegicus [16] = organism: Rattus norvegicus; experiment: Insulinotropic activity in rat INS1(833/15) cells assessed as increase in insulin secretion at 1 uM after 2 hrs by competitive enzyme immunoassay in the presence of 1 mM glucose; type: functional, cell-based; procedure, shortened: as §1
Rattus norvegicus [17] = organism: Rattus norvegicus; experiment: Insulinotropic activity in rat INS1(833/15) cells assessed as increase in insulin secretion at >0.1 uM after 2 hrs by competitive enzyme immunoassay in the presence of 11 mM glucose; type: functional, cell-based; procedure, shortened: as §1
Rattus norvegicus [18] = organism: Rattus norvegicus; experiment: Insulinotropic activity in rat INS1(833/15) cells assessed as increase in insulin secretion at 1 uM after 2 hrs by competitive enzyme immunoassay in the presence of >6 mM glucose; type: functional, cell-based; procedure, shortened: as §1
[19] = Metabolic stability in rat hepatic microsomes; type: ADME; settings: liver microsomes, read-out: Stability
Rattus norvegicus [20] = organism: Rattus norvegicus; experiment: Insulinotropic activity in rat INS1(833/15) cells assessed as increase in insulin secretion at 30 uM after 2 hrs by competitive enzyme immunoassay in the presence of 11 mM glucose; type: functional, cell-based; procedure, shortened: as §1
Rattus norvegicus [21] = organism: Rattus norvegicus; experiment: Insulinotropic activity in rat INS1(833/15) cells assessed as increase in insulin secretion at 30 uM after 2 hrs by competitive enzyme immunoassay in the presence of 16 mM glucose; type: functional, cell-based; procedure, shortened: as §1
Rattus norvegicus [22] = experiment: Induction of hypoglycemia in fasted Sprague-Dawley rat assessed as decrease in plasma glucose level below normal fasting level at 10 mg/kg, po; type: organism-based; design: dose 10 mg/kg, route oral; settings: in vivo
Procedure, shortened: (§5)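 Eight-week-old male SD rats fasted overnight, grouped by body weight (n = 6), single oral dose in 0.5% methylcellulose vehicle; tail-vein blood before and 0.5, 1, 2, 3 h after dosing; plasma glucose by analyzer, insulin by ELISA; mean ± SD.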

Rattus norvegicus [23] = organism: Rattus norvegicus; experiment: Insulinotropic activity in rat INS1(833/15) cells assessed as increase in insulin secretion at 30 uM after 2 hrs by competitive enzyme immunoassay in the presence of low concentration of glucose; type: functional, cell-based; procedure, shortened: as §1
Rattus norvegicus [24] = experiment: Induction of hypoglycemia in fasted Sprague-Dawley rat assessed as increase in insulin secretion level at 30 mg/kg, po after 30 mins; type: organism-based; design: dose 30 mg/kg, route oral; settings: in vivo, 0.5 h; procedure, shortened: as §5

Row | SMILES | pEC50 [4] | pKi [5] | microsomal CLint [6] [µL/min/mg] | viability at 24 h, 30 µM [7] [%] | pKi [8] | logD [9] | viability at 24 h, 10 µM [12] [%] | Activity (HepG2 [14]) [%] | Activity (HepG2 [15]) [%] | other results
1 | CC(C)[C@H]1CC[C@H](C(=O)N[C@H](Cc2ccccc2)C(=O)O)CC1 |  |  |  |  |  |  |  |  |  | Activity (Rattus norvegicus [1]): Active; Activity (Rattus norvegicus [2]): Active; Activity (Rattus norvegicus [3]): Active
2 | Cc1cc(OC2CCS(=O)(=O)CC2)cc(C)c1-c1cccc(COc2ccc(CCC(=O)O)c(F)c2)c1 | 7.60 | 8.19 | 3 | 38 | 7.80 | 3.06 | 79.8 | 28.9 | -0.5 | Activity (Rattus norvegicus [10]): inactive; Activity (Rattus norvegicus [11]): Active; Activity (Rattus norvegicus [13]): Dose-dependent effect; Activity (Rattus norvegicus [16]): inactive; Activity (Rattus norvegicus [17]): Active; Activity (Rattus norvegicus [18]): Active
3 | Cc1cccc(C)c1-c1cccc(COc2ccc(CCC(=O)O)cc2)c1 | 7.66 | 7.57 | 28 |  | 7.34 | 4.04 |  |  |  | microsomal CLint [19]: 34 µL/min/mg
4 | Cc1cc(OCC2CC2)cc(C)c1-c1cccc(COc2ccc(CCC(=O)O)cc2)c1 | 7.82 | 8.25 |  |  | 7.80 | 4.61 |  |  |  | 
5 | CCOCCOc1cc(C)c(-c2cccc(COc3ccc(CCC(=O)O)cc3)c2)c(C)c1 | 7.89 | 8.00 |  |  | 7.64 | 3.89 |  |  |  | 
6 | CCOCCOc1cc(C)c(-c2cccc(COc3ccc(CCC(=O)O)c(F)c3)c2)c(C)c1 | 8.35 | 8.35 | 8 |  | 7.92 | 4.14 |  |  |  | 
7 | COc1ccc(-c2c(C)cccc2C)cc1COc1ccc(CCC(=O)O)cc1 |  | 5.00 |  |  | 6.28 | 4.04 |  |  |  | 
8 | COc1ccc(COc2ccc(CCC(=O)O)cc2)cc1-c1c(C)cccc1C | 7.70 | 7.06 |  |  | 7.33 | 3.38 |  |  |  | 
9 | Cc1cc(OCC2(O)CCS(=O)(=O)CC2)cc(C)c1-c1cccc(COc2ccc(CCC(=O)O)c(F)c2)c1 | 7.82 | 8.09 |  | 61.5 | 7.72 | 2.78 | 88.6 | 2.8 | -0.2 | 
10 | Cc1cc(OC2CCS(=O)(=O)CC2)cc(C)c1-c1cccc(CNc2ccc(CCC(=O)O)c(F)c2)c1 | 7.64 | 8.29 |  | 60.7 | 7.74 | 2.44 | 78.8 | -0.7 | -0.5 | 
11 | Cc1cccc(C)c1-c1cccc(COc2ccc(CCC(=O)O)c(F)c2)c1 |  | 7.44 | 69 |  |  |  |  |  |  | microsomal CLint [19]: 39 µL/min/mg
12 | Cc1cccc(C)c1-c1cccc(COc2ccc(CCC(=O)O)cc2)c1C | 7.40 | 7.52 |  |  | 7.24 | 4.22 |  |  |  | 
13 | Cc1cc(OC2CCOCC2)cc(C)c1-c1cccc(COc2ccc(CCC(=O)O)c(F)c2)c1 | 7.64 | 8.17 |  | 38.1 | 7.70 | 4.1 | 60.3 | 42.8 | 0.9 | 
14 | Cc1cccc(Oc2cc(C)c(-c3cccc(COc4ccc(CCC(=O)O)c(F)c4)c3)c(C)c2)n1.Cl | 7.51 | 8.17 |  | 47.5 | 7.92 | 4.23 | 56.7 | 41.1 | -0.4 | 
15 | Cc1cc(OCc2ccccc2)cc(C)c1-c1cccc(COc2ccc(CCC(=O)O)cc2)c1 | 7.85 | 8.17 |  |  | 7.82 | 5.08 |  |  |  | 
16 | COc1cc(COc2ccc(CCC(=O)O)c(F)c2)cc(-c2c(C)cccc2C)c1 |  | 6.92 |  |  | 7.00 | 4.16 |  |  |  | 
17 | Cc1cc(OCCCN2CCCC2=O)cc(C)c1-c1cccc(COc2ccc(CCC(=O)O)c(F)c2)c1 | 7.49 | 8.01 | 7 | 30.3 | 7.68 | 3.51 | 54.1 | 20.3 | 0.2 | microsomal CLint [19]: 5 µL/min/mg
18 | CCS(=O)(=O)CCOc1cc(C)c(-c2cccc(CNc3ccc(CCC(=O)O)c(F)c3)c2)c(C)c1 | 7.00 | 8.35 | 2 | 45.7 | 7.70 | 2.39 | 79.8 | -0.9 | -1 | 
19 | CCS(=O)(=O)CCOc1cc(C)c(-c2cccc(COc3ccc(CCC(=O)O)c(F)c3)c2)c(C)c1 | 7.60 | 8.38 | 6 | 32.5 | 7.82 | 3.02 | 79.8 | 17.7 | -1.1 | microsomal CLint [19]: 10 µL/min/mg
20 | CCOCCOc1cc(C)c(-c2cccc(CNc3ccc(CCC(=O)O)c(F)c3)c2)c(C)c1.Cl | 7.59 | 8.21 |  | 48.5 | 7.74 | 3.49 | 9.9 | 1.2 | 5.3 | 
21 | COc1cc(C)c(-c2cccc(COc3ccc(CCC(=O)O)cc3)c2)c(C)c1 | 7.92 | 8.21 |  |  | 7.60 | 3.83 |  |  |  | 
22 | COc1ccc(Cl)cc1C(=O)NCCc1ccc(S(=O)(=O)NC(=O)NC2CCCCC2)cc1 [GLYBURIDE] |  |  |  |  |  |  |  |  |  | Activity (Rattus norvegicus [20]): Active; Activity (Rattus norvegicus [21]): Active; Activity (Rattus norvegicus [22]): Toxic; Activity (Rattus norvegicus [23]): Active; Activity (Rattus norvegicus [24]): Toxic
